According to ChEMBL document CHEMBL1156246 (J Med Chem, 2009):
Calls of active or inactive are those of the source. The rule behind the calls is not given here.

What was measured:
Rattus norvegicus [1] = experiment: Neurotoxicity in po dosed Sprague-Dawley rat assessed as time of peak effect by rotarod test; type: toxicity, organism-based; details: in vivo
Mus musculus [2] = experiment: Neurotoxicity in ip dosed albino mouse assessed as time of peak effect by rotarod test; type: toxicity, organism-based; details: in vivo
Mus musculus [3] = experiment: Anticonvulsant activity in ip dosed albino mouse assessed as protection against subcutaneous metrazole-induced seizures; type: functional, organism-based
Outline: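 Male albino Carworth Farms No. 1 mice, dosed intraperitoneally; subcutaneous metrazol seizure model run by previously reported methods under the NIH Anticonvulsant Screening Program; protection against seizures scored.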

[4] = Neurotoxicity in po dosed Sprague-Dawley rat by rotarod test; type: toxicity, organism-based; details: in vivo
Mus musculus [5] = experiment: Anticonvulsant activity in ip dosed albino mouse assessed as protection against 6 Hz electric shock-induced seizures; type: functional
Outline: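 6 Hz psychomotor seizure test in mice dosed ip, with stimulation at 32 mA.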

Rattus norvegicus [6] = experiment: Anticonvulsant activity in po dosed Sprague-Dawley rat assessed as protection against subcutaneous metrazole-induced seizures; type: functional, organism-based
Outline: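 Male albino Sprague-Dawley rats, oral dosing; subcutaneous metrazol seizure test by previously reported methods within the NIH Anticonvulsant Screening Program.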

Rattus norvegicus [7] = experiment: Anticonvulsant activity against maximal electroshock-induced seizures in po dosed Sprague-Dawley rat assessed as time of peak effect; type: functional
Rattus norvegicus [8] = experiment: Anticonvulsant activity in po dosed Sprague-Dawley rat assessed as protection against maximal electroshock-induced seizures; type: functional
Outline: (§1)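 Male rodents screened through the NIH Anticonvulsant Screening Program: albino Carworth Farms No. 1 mice given compound ip, albino Sprague-Dawley rats given compound po. Maximal electroshock test: tonic hindlimb seizures were induced by corneal electrical stimulation. ED50 is given in mg/kg.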

Mus musculus [9] = experiment: Anticonvulsant activity against maximal electroshock-induced seizures in ip dosed albino mouse assessed as time of peak effect; type: functional
Mus musculus [10] = experiment: Anticonvulsant activity in ip dosed albino mouse assessed as protection against maximal electroshock-induced seizures; type: functional; outline: as §1
[11] = Neurotoxicity in ip dosed albino mouse by rotarod test; type: toxicity, organism-based; details: in vivo
[12] = target: Dihydropyrimidinase-related protein 2 (Mus musculus) (UniProt O08553); experiment: Binding affinity to CRMP2 in ICR mouse brain […] at 5 uM by Western blot analysis in presence of rhodamine-containing 4-(3-azidopropylcarbamoyl)-2-(3,6-bis(dimethylamino)xanthylium-9-yl)benzoate; type: tissue-based
[13] = target: Dihydropyrimidinase-related protein 2 (Mus musculus) (UniProt O08553); experiment: Binding affinity to CRMP2 in ICR mouse brain […] at 5 uM by Western blot analysis in presence of rhodamine-containing 4-(3,6,9,12-tetraoxapentadec-14-ynylcarbamoyl)-2-(3,6-bis(dimethylamino)xanthylium-9-yl)benzoate; type: tissue-based
Outline: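 Soluble brain proteome from male 2-month ICR mice was Dounce-homogenized in 50 mM HEPES pH 7.4. It was spun at 1200 × g for 12 min, then at 100,000 × g for 1 h at 4 °C, and exchanged into pH 8.0 HEPES. Aliquots (2.0 mg/mL protein) got 5 μM agent for 30 min at RT. Click reaction used rhodamine-alkyne 50 μM, TCEP 1 mM, TBTA 200 μM, CuSO4 1 mM, 1 h RT. Read-out: SDS-PAGE, in-gel fluorescence (ex 555/em 580 nm).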

Mus musculus [14] = experiment: Anticonvulsant activity against 6 Hz electric shock-induced seizures in ip dosed albino mouse assessed as time of peak effect; type: functional
[15] = target: Dihydropyrimidinase-related protein 2 (Mus musculus) (UniProt O08553); experiment: Binding affinity to CRMP2 in ICR mouse brain […] at 5 uM by in-gel tryptic digestion analysis in presence of rhodamine-containing 4-(3-azidopropylcarbamoyl)-2-(3,6-bis(dimethylamino)xanthylium-9-yl)benzoate; type: tissue-based
Outline: (§2)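 Brain soluble fraction from male 2-month ICR mice was Dounce-homogenized in 50 mM HEPES pH 7.4 and spun at 1200 × g then 100,000 × g at 4 °C. The fraction was exchanged into HEPES pH 8.0 at 2.0 mg/mL, treated with agent (5 μM, 30 min, room temperature), then clicked to rhodamine-azide (50 μM) with TCEP 1 mM, TBTA 200 μM and CuSO4 1 mM for 1 h. After SDS-PAGE, the ~62 kDa band was trypsin-digested, iTRAQ-labelled and analysed by LC-MS/MS.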

[16] = target: Dihydropyrimidinase-related protein 2 (Mus musculus) (UniProt O08553); experiment: Binding affinity to CRMP2 in ICR mouse brain […] at 5 uM by mass spectrometry in presence of rhodamine-containing 4-(3-azidopropylcarbamoyl)-2-(3,6-bis(dimethylamino)xanthylium-9-yl)benzoate; type: tissue-based; outline: as §2
Mus musculus [17] = experiment: Protective index, ratio of TD50 for ip dosed albino mouse to ED50 for protection against maximal electroshock-induced seizures in ip dosed albino mouse; type: functional
Rattus norvegicus [18] = experiment: Protective index, ratio of TD50 for po dosed Sprague-Dawley rat to ED50 for protection against maximal electroshock-induced seizures in po dosed Sprague-Dawley rat; type: functional
Rattus norvegicus [19] = experiment: Toxicity in Sprague-Dawley rat assessed as occurrence of ataxia at 300 mg/kg, po; type: organism-based; set-up: dose 300 mg/kg, route oral; details: in vivo

Compound | Time (Rattus norvegicus [1]) [h] | Time (Mus musculus [2]) [h] | Activity (Mus musculus [3]) | TD50 [4] [mg/kg] | ED50 (Mus musculus [5]) [mg/kg] | Activity (Rattus norvegicus [6]) | Time (Rattus norvegicus [7]) [h] | ED50 (Rattus norvegicus [8]) [mg/kg] | Time (Mus musculus [9]) [h] | ED50 (Mus musculus [10]) [mg/kg] | TD50 [11] [mg/kg] | Activity [12] | Activity [13] | Time (Mus musculus [14]) [h] | Activity [15] | Activity [16] | Ratio TD50/ED50 (Mus musculus [17]) | Ratio TD50/ED50 (Rattus norvegicus [18]) | Activity (Rattus norvegicus [19])
COC[C@@H](NC(C)=O)C(=O)NCc1ccccc1 [LACOSAMIDE] | 0.5 | 0.25 | inactive | > 250 | 10 | inactive | 0.5 | 4.2 | 0.5 |  |  |  |  |  |  |  |  |  | 
CC(=O)N[C@@H](COCCN=C=S)C(=O)NCc1ccccc1 |  | 0.5 | inactive |  |  | inactive | 4 | < 30 | 0.5 | > 300 | 30 |  |  |  |  |  |  |  | 
C#Cc1ccc(CNC(=O)[C@@H](COCCN=C=S)NC(C)=O)cc1 |  |  | inactive |  |  | inactive |  |  |  |  |  | inactive |  |  |  |  |  |  | 
CC(=O)N[C@@H](COCCN=[N+]=[N-])C(=O)NCc1ccc(N=C=S)cc1 |  |  | inactive |  |  | inactive |  |  | 0.25 | 100 | 300 |  | Active |  |  |  |  |  | 
CC(=O)N[C@H](COCCN=[N+]=[N-])C(=O)NCc1ccccc1 |  | 4 | inactive | > 30 | 44 | inactive | 0.25 | > 40 | 4 | 100 | 100 |  |  | 0.5 |  |  |  |  | 
C#Cc1ccc(CNC(=O)[C@H](COCCN=C=S)NC(C)=O)cc1 |  |  | inactive |  |  | inactive |  |  |  |  |  | inactive |  |  |  |  |  |  | 
C#CCOC[C@H](NC(C)=O)C(=O)NCc1ccc(N=C=S)cc1 |  |  | inactive |  |  | inactive |  |  |  | > 300 | > 300 | Active |  |  | Active | Active |  |  | 
CCCC(CCC)C(=O)[O-].[Na+] [VALPROATE SODIUM] | 0.5 | 0.25 | inactive |  |  | inactive | 0.5 |  | 0.25 | 270 |  |  |  |  |  |  |  |  | 
CC(=O)N[C@@H](COCCN=[N+]=[N-])C(=O)NCc1ccccc1 |  |  | inactive |  |  | inactive |  |  |  | > 300 | > 300 |  |  |  |  |  |  |  | 
C#CCOC[C@@H](NC(C)=O)C(=O)NCc1ccc(N=C=S)cc1 |  | 0.25 | inactive | > 30 | 53 | inactive |  | > 30 | 1 | 45 | 110 | Active |  | 0.5 | Active | Active | 2.4 |  | 
C#CCOC[C@H](NC(C)=O)C(=O)NCc1ccccc1 |  |  | inactive | > 30 | > 30 | inactive |  | 30 |  | > 300 | > 300 |  |  |  |  |  |  |  | 
CCC1(c2ccccc2)C(=O)NC(=O)NC1=O [PHENOBARBITAL] | 0.5 | 0.5 | inactive |  |  | inactive | 5 | 9.1 | 1 | 22 |  |  |  |  |  |  |  |  | 
CC(=O)N[C@H](COCCN=[N+]=[N-])C(=O)NCc1ccc(N=C=S)cc1 |  | 0.5 | inactive |  |  | inactive |  |  | 4 | 100 | 100 |  | Active |  |  |  |  |  | 
C#Cc1ccc(CNC(=O)[C@@H](COC)NC(C)=O)cc1 | 0.5 | 0.5 | inactive | < 30 |  | inactive |  |  | 0.5 | 3 | 10 |  |  |  |  |  |  |  | 
CC(=O)N[C@@H](CO)C(=O)NCc1ccc(N=C=S)cc1 |  |  | inactive | > 30 |  | inactive |  | 180 |  | 100 | 30 |  |  |  |  |  |  |  | 
CC(=O)N[C@H](COCCN=C=S)C(=O)NCc1ccccc1 | 4 |  | inactive | > 30 |  | inactive | 4 | < 30 | 0.5 | > 300 | 30 |  |  |  |  |  |  |  | 
C#CCOC[C@@H](NC(C)=O)C(=O)NCc1ccccc1 |  | 0.25 | inactive | > 500 | 29 | inactive | 0.5 | 7.9 | 0.25 | 16 | 59 |  |  | 0.5 |  |  | 3.7 | >63 | 
C#Cc1ccc(CNC(=O)[C@H](COC)NC(C)=O)cc1 |  | 0.5 | inactive |  |  | inactive |  |  | 0.5 | > 300 | 300 |  |  |  |  |  |  |  | 
CC(=O)N[C@H](CO)C(=O)NCc1ccc(N=C=S)cc1 |  | 0.25 | inactive | > 250 |  | inactive | 4 | 4.2 | 0.5 | 24 | 47 |  |  |  |  |  | 2 | >59 | 
O=C1NC(=O)C(c2ccccc2)(c2ccccc2)N1 [PHENYTOIN] |  | 2 | inactive |  |  | inactive | 4 | > 30 | 2 |  |  |  |  |  |  |  |  |  | Non-toxic
